Converted amounts (≈) assume the structure as drawn. The source made the active and inactive calls. The rule behind the calls is not given here.
Key:
[1] = system: Escherichia coli; test: Antibacterial activity against Escherichia coli C600 expressing ESBL SHV2; format: functional
Method in brief: (§1)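 MIC by agar dilution (CLSI M7-A7) on Mueller-Hinton agar with twofold serial drug dilutions; 10^4 CFU spotted per spot; aerobic incubation 18 to 20 h at 35°C; MIC read as lowest concentration preventing visible growth.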

[2] = system: Pseudomonas aeruginosa; test: Antibacterial activity against Pseudomonas aeruginosa 93; format: functional; method in brief: as §1
[3] = system: Escherichia coli; test: Antibacterial activity against Escherichia coli C600 expressing ESBL CTX-M18; format: functional; method in brief: as §1
[4] = system: Escherichia coli; test: Antibacterial activity against Escherichia coli C600 expressing ESBL SHV3; format: functional; method in brief: as §1
[5] = system: Escherichia coli; test: Antibacterial activity against Escherichia coli C600 expressing ESBL TEM3; format: functional; method in brief: as §1
[6] = system: Pseudomonas aeruginosa; test: Antibacterial activity against Pseudomonas aeruginosa PAO1456 expressing constitutive AmpC; format: functional
Method in brief: (§2)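 Agar dilution MIC per NCCLS (CLSI) M7-A7 on Mueller-Hinton agar with twofold serial drug dilutions. Inoculum 10^4 CFU per spot, aerobic incubation 18 to 20 h at 35°C. MIC is the lowest concentration preventing visible growth.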

[7] = system: Escherichia coli; test: Antibacterial activity against Escherichia coli C600 expressing ESBL SHV4; format: functional; method in brief: as §1
[8] = system: Pseudomonas aeruginosa; test: Antibacterial activity against Pseudomonas aeruginosa KG3056 producing MexCD-OprJ efflux pump; format: functional; method in brief: as §2
[9] = system: Escherichia coli; test: Antibacterial activity against Escherichia coli C600 expressing SHV1; format: functional; method in brief: as §1
[10] = system: Escherichia coli; test: Antibacterial activity against Escherichia coli C600 expressing ESBL TEM4; format: functional; method in brief: as §1
[11] = system: Pseudomonas aeruginosa; test: Antibacterial activity against Pseudomonas aeruginosa KG4545 producing MexXY efflux pump; format: functional; method in brief: as §2
[12] = system: Pseudomonas aeruginosa; test: Antibacterial activity against Pseudomonas aeruginosa PAO4222; format: functional; method in brief: as §2
[13] = system: Escherichia coli; test: Antibacterial activity against Escherichia coli C600 expressing ESBL TEM5; format: functional; method in brief: as §1
[14] = system: Escherichia coli; test: Antibacterial activity against Escherichia coli C600 expressing ESBL TEM7; format: functional; method in brief: as §1
[15] = system: Pseudomonas aeruginosa; test: Efficacy against Pseudomonas aeruginosa 93 assessed as reduction in bacterial counts in mouse urinary tract infection model at 0.5 mg/kg; format: functional, organism-based; set-up: dose 0.5 mg/kg; conditions: Urine
Method in brief: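 Female ICR mice (4 weeks) were denied water 1 day. Under pentobarbital anesthesia they received 4.32 log10 CFU of strain 93 via the […], which was then clamped 5 h. Dosed sc at 5 h post-challenge plus twice daily for 2 days. Bilateral kidney viable counts taken the day after last treatment; 6 mice/dose.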

[16] = system: Escherichia coli; test: Antibacterial activity against Escherichia coli C600 expressing TEM1; format: functional; method in brief: as §1
[17] = system: Escherichia coli; test: Antibacterial activity against Escherichia coli C600 expressing ESBL TEM8; format: functional; method in brief: as §1
[18] = system: Escherichia coli; test: Antibacterial activity against Escherichia coli C600 expressing ESBL TEM9; format: functional; method in brief: as §1
[19] = system: Escherichia coli; test: Antibacterial activity against Escherichia coli C600 expressing ESBL TEM6; format: functional; method in brief: as §1
[20] = system: Pseudomonas aeruginosa; test: Antibacterial activity against imipenem-resistant Pseudomonas aeruginosa; format: functional; method in brief: as §2
[21] = system: Pseudomonas aeruginosa; test: Reduction in susceptibility against Pseudomonas aeruginosa PAO1 after single passage; format: functional, organism-based
Method in brief: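 PAO1 passaged daily for five consecutive days in fresh Mueller-Hinton broth with twofold drug dilution series. Each next inoculum came from the tube at one-fourth the MIC. MIC change was followed across passages.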

[22] = system: Escherichia coli; test: Antibacterial activity against Escherichia coli C600 expressing ESBL CTX-M3; format: functional; method in brief: as §1
[23] = system: Pseudomonas aeruginosa; test: Efficacy against Pseudomonas aeruginosa 93 pulmonary infection in mouse assessed as reduction in bacterial counts at 10 mg/kg, sc; format: functional, organism-based; set-up: dose 10 mg/kg
Method in brief: (§3)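 Male ICR mice (4 weeks), made neutropenic with cyclophosphamide 200 mg/kg ip 4 days before infection. Under pentobarbital anesthesia (50 mg/kg iv) they were challenged intranasally with 3.30 log10 CFU of strain 93, grown on tryptic soy agar 35°C 20 h and suspended in saline. Dosed sc twice daily for 3 days from 3 h post-infection. Lung viable counts taken the day after last dose; 6 mice/dose.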

[24] = system: Pseudomonas aeruginosa; test: Antibacterial activity against Pseudomonas aeruginosa 22029 expressing metallo beta lactamase; format: functional; method in brief: as §2
[25] = system: Pseudomonas aeruginosa; test: Efficacy against Pseudomonas aeruginosa 93 pulmonary infection in mouse assessed as reduction in bacterial counts at 2 mg/kg, sc; format: functional, organism-based; set-up: dose 2 mg/kg; method in brief: as §3
[26] = system: Pseudomonas aeruginosa; test: Antibacterial activity against Pseudomonas aeruginosa PAO1; format: functional; method in brief: as §2
[27] = system: Pseudomonas aeruginosa; test: Antibacterial activity against ceftazidime-resistant Pseudomonas aeruginosa; format: functional; method in brief: as §2
[28] = system: Pseudomonas aeruginosa; test: Antibacterial activity against Pseudomonas aeruginosa FP1380 expressing constitutive AmpC; format: functional; method in brief: as §1
[29] = system: Pseudomonas aeruginosa; test: Antibacterial activity against Pseudomonas aeruginosa PAO4069 expressing inducible AmpC; format: functional; method in brief: as §2
[30] = system: Pseudomonas aeruginosa; test: Antibacterial activity against Pseudomonas aeruginosa; format: functional; method in brief: as §2
[31] = system: Pseudomonas aeruginosa; test: Antibacterial activity against ciprofloxacin-resistant Pseudomonas aeruginosa; format: functional; method in brief: as §2
[32] = system: Escherichia coli; test: Antibacterial activity against Escherichia coli C600 expressing TEM2; format: functional; method in brief: as §1
[33] = system: Escherichia coli; test: Antibacterial activity against Escherichia coli C600; format: functional; method in brief: as §1
[34] = system: Pseudomonas aeruginosa; test: Antibacterial activity against Pseudomonas aeruginosa KG2212 producing MexAB-OprM efflux pump; format: functional; method in brief: as §2
[35] = system: Pseudomonas aeruginosa; test: Antibacterial activity against Pseudomonas aeruginosa KG4001 producing MexEF-OprN efflux pump; format: functional; method in brief: as §2
[36] = system: Escherichia coli; test: Antibacterial activity against Escherichia coli C600 expressing ESBL OXA2; format: functional; method in brief: as §1
[37] = system: Escherichia coli; test: Antibacterial activity against Escherichia coli C600 expressing OXA1; format: functional; method in brief: as §1

For C[C@@H](O)[C@H]1C(=O)N2C(C(=O)O)=C(SCCNC=N)C[C@H]12 [IMIPENEM ANHYDROUS], which MIC [1] is on record?
Its MIC is 0.25 µg/mL (≈ 0.835 µM).

And the MIC [2]?
The MIC was 1 µg/mL (≈ 3.34 µM).

And the MIC [3]?
The MIC was 0.25 µg/mL (≈ 0.835 µM).

And the MIC [4]?
The MIC was 0.25 µg/mL (≈ 0.835 µM).

And the MIC [5]?
Its MIC is 0.25 µg/mL (≈ 0.835 µM).

What about the MIC [6] of the same molecule?
The MIC was 1 µg/mL (≈ 3.34 µM).

And the MIC [7]?
The MIC was 0.25 µg/mL (≈ 0.835 µM).

What about the MIC [8] of the same molecule?
Its MIC is 0.5 µg/mL (≈ 1.67 µM).

What about the MIC [9] of the same molecule?
The MIC was 0.25 µg/mL (≈ 0.835 µM).

And the MIC [10]?
Its MIC is 0.25 µg/mL (≈ 0.835 µM).

And the MIC [11]?
Its MIC is 1 µg/mL (≈ 3.34 µM).

And the MIC [12]?
Its MIC is 1 µg/mL (≈ 3.34 µM).

And the MIC [13]?
Its MIC is 0.25 µg/mL (≈ 0.835 µM).

What about the MIC [14] of the same molecule?
Its MIC is 0.25 µg/mL (≈ 0.835 µM).

What about the Activity [15] of the same molecule?
The Activity was “Active”.

What about the MIC [16] of the same molecule?
The MIC was 0.125 µg/mL (≈ 0.418 µM).

What about the MIC [17] of the same molecule?
Its MIC is 0.25 µg/mL (≈ 0.835 µM).

What about the MIC [18] of the same molecule?
The MIC was 0.25 µg/mL (≈ 0.835 µM).

What about the MIC [19] of the same molecule?
Its MIC is 0.25 µg/mL (≈ 0.835 µM).

What about the MIC [20] of the same molecule?
The MIC was 16 µg/mL (≈ 53.4 µM).

What about the MIC50 [20] of the same molecule?
The MIC50 was 16 µg/mL (≈ 53.4 µM).

And the MIC90 [20]?
The MIC90 was 32 µg/mL (≈ 107 µM).

And the Activity [21]?
Its Activity is “Active”.

And the MIC [22]?
The MIC was 0.25 µg/mL (≈ 0.835 µM).

And the Activity [23]?
Its Activity is “Active”.

What about the MIC [24] of the same molecule?
The MIC was 128 µg/mL (≈ 428 µM).

What about the Activity [25] of the same molecule?
Its Activity is “Active”.

And the MIC [26]?
The MIC was 4 µg/mL (≈ 13.4 µM).

And the MIC50 [27]?
The MIC50 was 16 µg/mL (≈ 53.4 µM).

What about the MIC90 [27] of the same molecule?
Its MIC90 is 32 µg/mL (≈ 107 µM).

And the MIC [28]?
Its MIC is 0.5 µg/mL (≈ 1.67 µM).

And the MIC [29]?
The MIC was 1 µg/mL (≈ 3.34 µM).

And the MIC50 [30]?
Its MIC50 is 2 µg/mL (≈ 6.68 µM).

And the MIC90 [30]?
The MIC90 was 16 µg/mL (≈ 53.4 µM).

What about the MIC50 [31] of the same molecule?
The MIC50 was 8 µg/mL (≈ 26.7 µM).

What about the MIC90 [31] of the same molecule?
The MIC90 was 16 µg/mL (≈ 53.4 µM).

What about the MIC [32] of the same molecule?
Its MIC is 0.25 µg/mL (≈ 0.835 µM).

And the MIC [33]?
Its MIC is 0.25 µg/mL (≈ 0.835 µM).

And the MIC [34]?
Its MIC is 1 µg/mL (≈ 3.34 µM).

What about the MIC [35] of the same molecule?
The MIC was 1 µg/mL (≈ 3.34 µM).

What about the MIC [36] of the same molecule?
Its MIC is 0.25 µg/mL (≈ 0.835 µM).

And the MIC [37]?
Its MIC is 0.25 µg/mL (≈ 0.835 µM).
